{"data": "Measurements collected from several papers", "read-out": "cell growth or viability", "note": "pIC50: −log10 of the molar value."}
{"Compound": "CC(C)(C)c1nc(-c2cccc(NS(=O)(=O)c3c(F)cccc3F)c2F)c(-c2ccnc(N)n2)s1", "cell line": "WM 266-4", "technique": "MTT", "tested at": "100 µM", "time": "48 h", "endpoint": "viability", "value": "38.1%"}
{"Compound": "COc1ccc(-c2nc(NN=C3C(=O)Nc4ccc(F)cc43)c3ccccc3n2)cc1OC", "cell line": "ZR75", "tested at": "30 µM", "endpoint": "inhibition", "value": "26.5%"}
{"Compound": "O=C1Nc2ccccc2/C1=N/NC(=O)c1cc2ccccc2[nH]1", "cell line": "ZR75", "tested at": "30 µM", "endpoint": "inhibition", "value": "57.7%"}
{"Compound": "Cn1cc(-c2cc(N3CCCCS3(=O)=O)ccc2Oc2ccc(F)cc2F)c2c(F)c[nH]c2c1=O", "cell line": "MOLM-14", "technique": "CCK-8", "time": "72 h", "endpoint": "GI50", "value": "0.0081 µM"}
{"Compound": "O=C(Nc1cnn2ccc(N3CCC[C@@H]3c3cc(F)ccc3F)nc12)N1CC[C@H](O)C1", "cell line": "KM12", "technique": "ATP luminescence", "time": "72 h", "endpoint": "pIC50", "value": "< 4.30"}
{"Compound": "CC#CC(=O)N1CC[C@@H](n2cc(-c3ccc(Oc4c(F)cccc4F)cc3)c3c(N)n[nH]c(=O)c32)C1", "cell line": "JeKo-1", "technique": "ATP luminescence", "time": "72 h", "endpoint": "GI50", "value": "4.88 µM"}
{"Compound": "Cc1ccc(C(CS(=O)(=O)c2ccccc2)=NNc2nc(-c3ccc(OCCCCOc4ccc(-c5csc(NN=C(CS(=O)(=O)c6ccccc6)c6ccc(C)cc6)n5)cc4)cc3)cs2)cc1", "cell line": "WM 266-4", "technique": "MTT", "tested at": "25 µM", "time": "48 h", "endpoint": "viability", "value": "48.8%"}
{"Compound": "O=C(Nc1ccc(C(F)(F)F)cc1)Nc1cccc(C(=O)Nc2ccc3[nH]ncc3c2)c1", "cell line": "KM12", "technique": "ATP luminescence", "time": "72 h", "endpoint": "pIC50", "value": 4.47}
{"Compound": "O=C(N/N=C1\\C(=O)N(c2ccccc2)c2ccccc21)c1cc2ccccc2[nH]1", "cell line": "ZR75", "tested at": "30 µM", "endpoint": "inhibition", "value": "92.2%"}
{"Compound": "COc1cccc(Oc2ccccc2NC(=O)CNC(=O)c2cccc3ccccc23)c1", "cell line": "KM12", "technique": "SRB", "time": "48 h", "endpoint": "GI50", "value": "0.191 µM"}
{"Compound": "NC(=S)NN=C(CS(=O)(=O)c1ccccc1)c1ccc(F)cc1", "cell line": "WM 266-4", "technique": "MTT", "tested at": "0.4 µM", "time": "48 h", "endpoint": "viability", "value": "58%"}
{"Compound": "Cc1ccc2c(c1)C(=NNc1nc3ccccc3n(C)c1=O)C(=O)N2", "cell line": "ZR75", "tested at": "30 µM", "endpoint": "inhibition", "value": "71%"}
{"Compound": "CN1C(=O)/C(=N\\NC(=O)c2cc3ccccc3[nH]2)c2cc(F)ccc21", "cell line": "ZR75", "tested at": "30 µM", "endpoint": "inhibition", "value": "78.8%"}
{"Compound": "Cn1c(=O)c(NN=C2C(=O)Nc3ccc(F)cc32)nc2ccccc21", "cell line": "ZR75", "tested at": "30 µM", "endpoint": "inhibition", "value": "22.6%"}
{"Compound": "S=C([S][Au-][P+](CCCCCC[P+]([Au-][S]C(=S)n1cccn1)(c1ccccc1)c1ccccc1)(c1ccccc1)c1ccccc1)n1cccn1", "cell line": "KM12", "endpoint": "GI50", "value": "0.434 µM"}
{"Compound": "Cc1ccc(C(CS(=O)(=O)c2ccccc2)=NNC2=NC(=O)C(=NNc3ccccc3)S2)cc1", "cell line": "WM 266-4", "technique": "MTT", "tested at": "100 µM", "time": "48 h", "endpoint": "viability", "value": "35.7%"}
{"Compound": "COc1ccc2c(c1)C(=NNc1nc(-c3ccc(OC)c(OC)c3)nc3ccccc13)C(=O)N2", "cell line": "ZR75", "tested at": "30 µM", "endpoint": "inhibition", "value": "23.1%"}
{"Compound": "COc1ccc2c(c1)/C(=N/NC(=O)c1cc3ccccc3[nH]1)C(=O)N2", "cell line": "ZR75", "tested at": "30 µM", "endpoint": "inhibition", "value": "65.9%"}
{"Compound": "COc1cc2ncnc(NN=C3C(=O)Nc4ccccc43)c2cc1OC", "cell line": "ZR75", "tested at": "30 µM", "endpoint": "inhibition", "value": "50.4%"}
{"Compound": "CN1CCN(c2ccc(C(=O)Nc3n[nH]c4ccc(Cc5cc(F)cc(F)c5)cc34)c(NC3CCOCC3)c2)CC1", "cell line": "KM12", "technique": "ATP luminescence", "time": "72 h", "endpoint": "pIC50", "value": 4.63}
{"Compound": "COc1ccc(C2=Nn3c(NN=C4C(=O)Nc5ccc(OC)cc54)nnc3SC2)cc1", "cell line": "SR", "technique": "SRB", "tested at": "10 µM", "endpoint": "inhibition", "value": "36%"}
{"Compound": "COc1ccc2c(c1)/C(=N/NC(=O)c1cc3ccccc3[nH]1)C(=O)N2C", "cell line": "ZR75", "tested at": "30 µM", "endpoint": "inhibition", "value": "82.5%"}
{"Compound": "COc1ccc2c(c1)C(=NNc1ncnc3cc(OC)c(OC)cc13)C(=O)N2", "cell line": "ZR75", "tested at": "10 µM", "endpoint": "inhibition", "value": "32%"}
{"Compound": "Cc1ccc(C(CS(=O)(=O)c2ccccc2)=NN=C2N=C(c3ccc(Br)cc3)CS2)cc1", "cell line": "WM 266-4", "technique": "MTT", "tested at": "0.4 µM", "time": "48 h", "endpoint": "viability", "value": "63.8%"}
{"Compound": "COc1cc2ncnc(NN=C3C(=O)Nc4ccc(C)cc43)c2cc1OC", "cell line": "ZR75", "tested at": "30 µM", "endpoint": "inhibition", "value": "40.4%"}
{"Compound": "O=C1Nc2ccc(Br)cc2/C1=N/NC(=O)c1cc2ccccc2[nH]1", "cell line": "ZR75", "tested at": "30 µM", "endpoint": "inhibition", "value": "58.9%"}
{"Compound": "O=C1Nc2ccccc2C1=NNc1nnc(Cc2ccccc2)c2ccccc12", "cell line": "ZR75", "tested at": "30 µM", "endpoint": "inhibition", "value": "54.3%"}
{"Compound": "CNC(=O)c1cc(Oc2ccc(NC(=O)Nc3ccc(Cl)c(C(F)(F)F)c3)cc2)ccn1", "cell line": "WM 266-4", "technique": "MTT", "tested at": "100 µM", "time": "48 h", "endpoint": "viability", "value": "33.9%"}
